Redox H2O2 prof: compounds producing H2O2 with reducing agent – biochemical, NIH compound library profiling, artefact control for MLSCN library redox annotation, primary screen. DTT-dependent redox cycling H2O2, phenol red/HRP absorbance; 100% = 100 µM peroxide control, 0% = buffer. activation, % at 10 µM. 200,000 compounds, 0.03% hits. AID 878, 2007;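 active = activation of at least 50% relative to the plate's high and low controls in the primary single-dose screen; inactive = activation below 50%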;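 note: compound incubated with DTT at 0.8 mM final as the reducing agent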
Dynein transport: inhibitors of GR-EGFP nuclear translocation, primary screen, dynein cargo transport inhibitor project, imaging, high-content, 3617.4 mouse cells | test concentration mostly 20 µM; stimulated with dexamethasone, 1 µM; stronger effect = lower value | z-score, hits read low | 220,000 compounds, 0.47% hits;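 active = plate z-score of nuclear minus cytoplasmic receptor signal below a set negative limit, without overly bright fluorescence or cell loss, cut at about -3.5 in these data, passing the limit was not always enough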;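 note: z-score of nuclear minus cytoplasmic ring GR-EGFP intensity difference per well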
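Also added: dexamethasone, 1.0 µM final. Medium: tet-free, stripped-serum medium. Detection: fixed, Hoechst-stained cells imaged at 10x for EGFP. Read-out: nuclear-to-cytoplasmic GR-EGFP distribution per well. Times: induction 48 h, compound 1 h, agonist 30 min.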
KCC2 mod: KCC2 cotransporter modulators, thallium flux, primary screen, cell-based, HEK293 KCC2, FluoZin-2 fluorescence, MLSMR. KCC2 cells, thallium flux FluoZin-2 fluorescence. B-score of Tl+ flux slope (higher = more flux/activation; lower = inhibition) at 10 µM. 190,000 compounds, 2.2% hits;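 active = thallium flux slope and its plate-corrected score both differing from the plate sample mean at a set confidence after two filtering rounds, in either direction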;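 note: slope of fluorescence scaled to starting intensity during 10 to 20 s after thallium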
ROMK mod: ROMK potassium channel modulators, primary screen, cell-based, thallium flux, MLSMR library | 130,000 compounds, 2% hits | Tet-inducible ROMK, thallium flux fluorescence; actives lie on both sides | B-score at 10 µM;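 active = signal ratio slope over the read window, or its plate-corrected B-score, at least 3 SD from the plate mean, either direction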;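 note: B-score of the F/F0 ratio slope over 7 to 12 s after thallium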
Target sequence (P48048 whole entry, looked up): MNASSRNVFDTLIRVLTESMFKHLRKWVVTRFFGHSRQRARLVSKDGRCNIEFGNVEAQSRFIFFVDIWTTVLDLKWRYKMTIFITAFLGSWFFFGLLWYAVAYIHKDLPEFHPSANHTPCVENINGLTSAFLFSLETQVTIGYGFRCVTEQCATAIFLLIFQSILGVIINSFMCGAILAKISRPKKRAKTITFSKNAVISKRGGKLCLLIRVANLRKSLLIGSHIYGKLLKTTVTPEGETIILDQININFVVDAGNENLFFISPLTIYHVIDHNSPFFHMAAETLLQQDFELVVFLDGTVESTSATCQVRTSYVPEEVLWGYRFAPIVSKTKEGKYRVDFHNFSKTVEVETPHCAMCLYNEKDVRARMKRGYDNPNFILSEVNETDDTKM
Autophagy HCS: autophagy modulators in MEF cells, primary screen, imaging, high-content, MEF GFP-LC3; MEF GFP-LC3 puncta imaging; test concentration mostly 10 µM; calls only at 10 µM (by protocol); 190,000 compounds, 0.98% hits;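 active = percentage of spot-positive cells more than 3 SD above its plate mean, without a fluorescence outlier flag or 80% toxicity; inconclusive = no clear call, values can overlap the other calls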;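 note: spot-positive cell cutoff set from DMSO-treated cells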
ROMK hit retest: ROMK channel modulator hit retest, confirmation, cell-based, thallium flux, duplicate, resupplied hits; shares compounds with ROMK mod; fluorescence ratio; stronger effect = lower value; normalized thallium flux (F/F0 slope) at 10 µM; 3,000 compounds, 54% hits; AID 1917, 2009;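 active = Flux at 10 µM at least 3 SD below or above vehicle control mean in one or both replicates; inconclusive = no clear call, values can overlap the other calls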
* = called active by the depositor. Rows were chosen to be rich in hits. Some 4.1% of all compounds tested hit in one or more screens of this group.

Screening CCN1C=C(Cc2ccc(OC)cc2)C2=C(C1)C(c1ccc(OC)cc1)C(C#N)=C(N)O2 (stereo unspecified) returned Redox H2O2 prof -4, Dynein transport -1.1, KCC2 mod 0.19, Autophagy HCS inactive and ROMK hit retest inconclusive.
For O=C(C1CCN(Cc2ccccc2)CC1)N1CCCC1 the results were Redox H2O2 prof -3, Dynein transport 0.12, KCC2 mod 0.5, Autophagy HCS inactive and ROMK hit retest 0.074.
For COc1cc(C(=O)N2CCN(Cc3ccccc3C(F)(F)F)CC2)cc(OC)c1OC the results were Redox H2O2 prof -1, Dynein transport 0.0029, ROMK mod -2.6*, Autophagy HCS inactive and ROMK hit retest 0.077.
For O=C(Cc1cccs1)N(CC1CCCO1)C1(C(=O)NC2CCCC2)CCCCC1 (stereo unspecified) the results were Redox H2O2 prof 0, Dynein transport -0.12, KCC2 mod -0.78, ROMK mod -1.8*, Autophagy HCS inactive and ROMK hit retest inconclusive.
CC1(NC(=O)NCc2ccccc2)CCS(=O)(=O)C1 (stereo unspecified) was read as Redox H2O2 prof 0, Dynein transport -0.33, KCC2 mod 0.029, ROMK mod 0.35 and Autophagy HCS inactive.
Screening CCCC(=O)NC(=S)c1c(C)n(C)n(-c2ccccc2)c1=O returned Redox H2O2 prof 0, Dynein transport -0.11, KCC2 mod -0.18, ROMK mod -1 and Autophagy HCS inactive.
For CC(C)n1cnc2c(N(C)c3ccccc3)nc(N(CCN(C)C)Cc3ccccc3)nc21 the results were Dynein transport -3.7, KCC2 mod -2.1 and ROMK hit retest 0.052*.
`Cc1[nH]n(-c2ccccc2)c(=O)c1N=Nc1ccccc1O` gave Redox H2O2 prof -1, Dynein transport -0.69, KCC2 mod 0.67, ROMK mod 0.28 and Autophagy HCS inactive.
`Cc1cc(N/N=C/c2ccncc2)c([N+](=O)[O-])cc1[N+](=O)[O-]` gave Dynein transport -1.7, KCC2 mod -0.02 and ROMK mod 1.3.
Screening CCN(CC)CC(=O)N1c2ccccc2CCc2ccc(NC(=O)c3cc(OC)c(OC)c(OC)c3)cc21 returned Dynein transport 0.24, KCC2 mod 0.95 and ROMK mod 1.
For Cc1cc(C(=O)OCC(=O)NCc2ccco2)c(C)n1-c1ccc(F)cc1 the results were Redox H2O2 prof -1, Dynein transport -1.3, KCC2 mod -0.52, ROMK mod 5.1*, Autophagy HCS inactive and ROMK hit retest 0.09.
Cc1cc(=O)[nH]n(CCO)c1=O was read as Dynein transport -0.34.
`Cc1cccc(N2C(=O)CC(N3CCN(Cc4ccc(Cl)cc4)CC3)C2=O)c1` (stereo unspecified) gave Redox H2O2 prof 0, Dynein transport -0.02, KCC2 mod -1.2, ROMK mod -0.76, Autophagy HCS inactive and ROMK hit retest inconclusive.
Screening CCOC(=O)Nc1nc(-c2ccccc2)c(C(=O)c2ccc(Cl)cc2)s1 returned Redox H2O2 prof 0, Dynein transport 0.59, KCC2 mod 0.55, ROMK mod 3.2*, Autophagy HCS inactive and ROMK hit retest 0.083.
`CC(=O)c1nc2ccccc2n1S(=O)(=O)c1ccc(Cl)cc1` gave Redox H2O2 prof 1, Dynein transport 3.1, KCC2 mod -0.29, ROMK mod 0.54 and Autophagy HCS inactive.
Screening COc1ccc(-c2c(=O)n(OCc3ccccc3[N+](=O)[O-])c3ccccc3[n+]2[O-])c(OC)c1 returned Redox H2O2 prof -1, Dynein transport 1.2, KCC2 mod -0.9, ROMK mod 0.92 and Autophagy HCS inactive.
For CC(C)(C)CN1CCNC(=O)C1CC(=O)NCCN1CCCc2ccccc21 (stereo unspecified) the results were Redox H2O2 prof -1, Dynein transport -1.1, ROMK mod 0.87 and Autophagy HCS inactive.
For COc1ccc(CNC(=O)c2ccc(C(C)C)cc2)cc1 the results were Redox H2O2 prof -1, Dynein transport 0.014, KCC2 mod -0.58 and Autophagy HCS inactive.
For N#CC1CC(c2ccccc2)=NN1c1ccccc1[N+](=O)[O-] (stereo unspecified) the results were Redox H2O2 prof -4, Dynein transport 0.53, KCC2 mod -0.79, ROMK mod 0.1 and Autophagy HCS inactive.
CCOC(=O)C1=C(C)N=C2SC(C(=O)OC)=CC(=O)N2C1c1ccc(OC)cc1 (stereo unspecified) was read as Redox H2O2 prof -1, Dynein transport -1.2, KCC2 mod 0.42, ROMK mod -4.5*, Autophagy HCS inactive and ROMK hit retest 0.054*.
COc1ccc(/C=N/n2c(N)nc3ccccc32)cc1OC was read as Redox H2O2 prof 0, Dynein transport 1.6, KCC2 mod 0.048 and Autophagy HCS inactive.
`CCOC(=O)C1CCCN(c2c(NCCc3ccc(Cl)cc3)c(=O)c2=O)C1` (stereo unspecified) gave Dynein transport -0.56 and KCC2 mod -1.1.
For N#C/C(=C\c1ccncc1)c1nc2c(s1)CCCC2 the results were Redox H2O2 prof 0, Dynein transport 1.9, KCC2 mod 1.3, ROMK mod -2*, Autophagy HCS inactive and ROMK hit retest 0.063*.
CC(C)(C)c1ccc(CN2N=C(/C=C/c3ccccc3)CCC2=O)cc1 was read as Redox H2O2 prof 0, Dynein transport -0.57, KCC2 mod 1.7 and Autophagy HCS inactive.
For CCc1cccc(C)c1NC(=O)CNCc1ccccc1 the results were Redox H2O2 prof 0, Dynein transport 0.94, KCC2 mod -0.25 and Autophagy HCS inactive.
Screening C=CCc1cc(Cl)ccc1OCCCNC(C)CC (stereo unspecified) returned Redox H2O2 prof 0, Dynein transport -0.56, KCC2 mod 1.1, ROMK mod -2.6*, Autophagy HCS inactive and ROMK hit retest 0.051*.
Screening COc1cc(F)ccc1S(=O)(=O)N1CCN(C23CC4CC(CC(C4)C2)C3)CC1 returned Redox H2O2 prof 0, Dynein transport 0.21, KCC2 mod -0.064, ROMK mod -2.8*, Autophagy HCS inactive and ROMK hit retest 0.064*.
Screening COCC(=O)Nc1sc2c(c1C(=O)OC)C(C(=O)OC)CC2 (stereo unspecified) returned Redox H2O2 prof 1, Dynein transport 0.43, KCC2 mod 0.81, Autophagy HCS inactive and ROMK hit retest 0.081.

Compound activity (PubChem)
